In ChEMBL document CHEMBL1255404, “Spread of OXA-48-encoding plasmid in Turkey and beyond” (2010):
In brackets after ≈: the same amount, converted by molar mass.

What was measured:
Assay type in all cases: functional
[1] = system: Klebsiella pneumoniae; assay: Antimicrobial activity against Klebsiella pneumoniae isolate KpL expressing beta-lactamase OXA-48 by Etest method
[2] = system: Klebsiella pneumoniae; assay: Antimicrobial activity against Klebsiella pneumoniae isolate Kp11978 expressing beta-lactamase OXA-48, SHV-2a and TEM-1 by Etest method
[3] = system: Escherichia coli; assay: Antimicrobial activity against Escherichia coli isolate J53 harboring pA-1 containing beta-lactamase OXA-48 located within transposon Tn1999 by Etest method
Method in brief: (§1)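 β-Lactam MICs read with Etest strips. Strains are E. coli J53 recipient and J53 transconjugants carrying OXA-48-positive plasmids recovered from clinical enterobacterial isolates.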

[4] = system: Klebsiella pneumoniae; assay: Antimicrobial activity against Klebsiella pneumoniae isolate KpB expressing OXA-48 and CTX-M-15 by Etest method
[5] = system: Escherichia coli; assay: Antimicrobial activity against Escherichia coli isolate J53 harboring pBb containing beta-lactamase OXA-48 located within transposon Tn1999.2 by Etest method; method in brief: as §1
[6] = system: Klebsiella pneumoniae; assay: Antimicrobial activity against Klebsiella pneumoniae isolate Kp3A expressing beta-lactamase OXA-48 by Etest method
Method in brief: (§2)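 MICs of β-lactams read from Etest strips. The test organisms are carbapenem-resistant, OXA-48-positive clinical Enterobacteriaceae isolates recovered from Turkey, Lebanon, Egypt, France and Belgium.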

[7] = system: Escherichia coli; assay: Antimicrobial activity against Escherichia coli isolate J53 harboring p3A containing beta-lactamase OXA-48 located within transposon Tn1999 by Etest method; method in brief: as §1
[8] = system: Klebsiella pneumoniae; assay: Antimicrobial activity against Klebsiella pneumoniae isolate Kp4A expressing beta-lactamase OXA-48 and CTX-M-15 by Etest method
[9] = system: Klebsiella pneumoniae; assay: Antimicrobial activity against Klebsiella pneumoniae isolate Kp5A expressing beta-lactamase OXA-48 and SHV-5 by Etest method
[10] = system: Klebsiella pneumoniae; assay: Antimicrobial activity against Klebsiella pneumoniae isolate Kp6A expressing beta-lactamase OXA-48 and TEM-150 by Etest method
[11] = system: Escherichia coli; assay: Antimicrobial activity against Escherichia coli isolate J53 harboring p4A containing beta-lactamase OXA-48 located within transposon Tn1999 by Etest method; method in brief: as §1
[12] = system: Escherichia coli; assay: Antimicrobial activity against Escherichia coli isolate J53 harboring p5A containing beta-lactamase OXA-48 located within transposon Tn1999 by Etest method; method in brief: as §1
[13] = system: Escherichia coli; assay: Antimicrobial activity against Escherichia coli isolate J53 harboring p6A containing beta-lactamase OXA-48 located within transposon Tn1999 by Etest method; method in brief: as §1
[14] = system: Klebsiella pneumoniae; assay: Antimicrobial activity against Klebsiella pneumoniae isolate Kp7A expressing beta-lactamase OXA-48 by Etest method; method in brief: as §2
[15] = system: Escherichia coli; assay: Antimicrobial activity against Escherichia coli isolate J53 harboring p7A containing beta-lactamase OXA-48 located within transposon Tn1999 by Etest method; method in brief: as §1
[16] = system: Klebsiella pneumoniae; assay: Antimicrobial activity against Klebsiella pneumoniae isolate KpI-1 expressing beta-lactamase OXA-48 and CTX-M-15 by Etest method
[17] = system: Klebsiella pneumoniae; assay: Antimicrobial activity against Klebsiella pneumoniae isolate KpI-2 expressing beta-lactamase OXA-48 and CTX-M-15 by Etest method
[18] = system: Escherichia coli; assay: Antimicrobial activity against Escherichia coli isolate J53 harboring pI-1 containing beta-lactamase OXA-48 located within transposon Tn1999.2 by Etest method; method in brief: as §1
[19] = system: Escherichia coli; assay: Antimicrobial activity against Escherichia coli isolate J53 harboring pI-2 containing beta-lactamase OXA-48 located within transposon Tn1999.2 by Etest method; method in brief: as §1
[20] = system: Klebsiella pneumoniae; assay: Antimicrobial activity against Klebsiella pneumoniae isolate KpBIC expressing beta-lactamase OXA-48 by Etest method; method in brief: as §2
[21] = system: Escherichia coli; assay: Antimicrobial activity against Escherichia coli isolate TOP10 harboring pBIC containing beta-lactamase OXA-48 located within transposon Tn1999.2 by Etest method
Method in brief: (§3)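 β-Lactam MICs read with Etest strips. Strains are E. coli TOP10 host and TOP10 transformants made with plasmid DNA extract when conjugation failed. Transformants were selected on LB agar with ticarcillin 50 μg/ml.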

[22] = system: Klebsiella pneumoniae; assay: Antimicrobial activity against Klebsiella pneumoniae isolate KpE expressing beta-lactamase OXA-48 and CTX-M-15 by Etest method
[23] = system: Escherichia coli; assay: Antimicrobial activity against Escherichia coli isolate J53 harboring pE containing beta-lactamase OXA-48 located within transposon Tn1999.2 by Etest method; method in brief: as §1
[24] = system: Klebsiella pneumoniae; assay: Antimicrobial activity against Klebsiella pneumoniae isolate KpBEL expressing beta-lactamase OXA-48 by Etest method; method in brief: as §2
[25] = system: Escherichia coli; assay: Antimicrobial activity against Escherichia coli isolate J53 harboring pBEL containing beta-lactamase OXA-48 located within transposon Tn1999.2 by Etest method; method in brief: as §1
[26] = system: Escherichia coli; assay: Antimicrobial activity against Escherichia coli isolate J53 harboring pL containing beta-lactamase OXA-48 located within transposon Tn1999.2 by Etest method; method in brief: as §1
[27] = system: Providencia rettgeri; assay: Antimicrobial activity against Providencia rettgeri isolate expressing beta-lactamase OXA-48 and TEM-101 by Etest method
[28] = system: Escherichia coli; assay: Antimicrobial activity against Escherichia coli isolate TOP10 harboring pPR containing beta-lactamase and TEM-101 by Etest method; method in brief: as §3
[29] = system: Enterobacter cloacae; assay: Antimicrobial activity against Enterobacter cloacae isolate 1 expressing beta-lactamase OXA-48 and SHV-5 by Etest method
[30] = system: Escherichia coli; assay: Antimicrobial activity against Escherichia coli isolate J53 harboring pEnc1 containing beta-lactamase OXA-48 located within transposon Tn1999 by Etest method; method in brief: as §1
[31] = system: Enterobacter cloacae; assay: Antimicrobial activity against Enterobacter cloacae isolate 2 expressing beta-lactamase OXA-48 and SHV-5 by Etest method
[32] = system: Escherichia coli; assay: Antimicrobial activity against Escherichia coli isolate J53 harboring pEnc2 containing beta-lactamase OXA-48 located within transposon Tn1999 by Etest method; method in brief: as §1
[33] = system: Citrobacter freundii; assay: Antimicrobial activity against Citrobacter freundii isolate expressing beta-lactamase OXA-48 by Etest method
[34] = system: Escherichia coli; assay: Antimicrobial activity against Escherichia coli isolate J53 harboring pCF containing beta-lactamase OXA-48 located within transposon Tn1999 by Etest method; method in brief: as §1
[35] = system: Escherichia coli; assay: Antimicrobial activity against Escherichia coli isolate A expressing beta-lactamase OXA-48 and TEM-150 by Etest method
[36] = system: Escherichia coli; assay: Antimicrobial activity against Escherichia coli isolate J53 harboring pEcA containing beta-lactamase OXA-48 located within transposon Tn1999.2 by Etest method; method in brief: as §1
[37] = system: Escherichia coli; assay: Antimicrobial activity against Escherichia coli isolate J53 by Etest method; method in brief: as §1
[38] = system: Escherichia coli; assay: Antimicrobial activity against Escherichia coli isolate TOP10 by Etest method; method in brief: as §3

With `CC(=O)OCC1=C(C(=O)O)N2C(=O)[C@@H](NC(=O)Cc3cccs3)[C@H]2SC1` [CEPHALOTHIN] the MIC [1] was 32 mg/L (≈ 80.7 µM), the MIC [2] was over 512 mg/L and the MIC [3] was 0.5 mg/L (≈ 1.26 µM). The MIC [4] was over 512 mg/L, the MIC [5] was 16 mg/L (≈ 40.4 µM) and the MIC [6] was over 512 mg/L. For the same molecule, the MIC [7] was 16 mg/L (≈ 40.4 µM), the MIC [8] was over 512 mg/L and the MIC [9] was over 512 mg/L. It also gave an MIC [10] of over 512 mg/L, an MIC [11] of 16 mg/L (≈ 40.4 µM) and an MIC [12] of 16 mg/L (≈ 40.4 µM). For the same molecule, the MIC [13] was 16 mg/L (≈ 40.4 µM), the MIC [14] was over 512 mg/L and the MIC [15] was 16 mg/L (≈ 40.4 µM). It also gave an MIC [16] of over 512 mg/L, an MIC [17] of over 512 mg/L and an MIC [18] of 16 mg/L (≈ 40.4 µM). For the same molecule, the MIC [19] was 16 mg/L (≈ 40.4 µM), the MIC [20] was over 512 mg/L and the MIC [21] was 16 mg/L (≈ 40.4 µM). The MIC [22] was over 512 mg/L, the MIC [23] was 16 mg/L (≈ 40.4 µM) and the MIC [24] was 16 mg/L (≈ 40.4 µM). The MIC [25] was 16 mg/L (≈ 40.4 µM), the MIC [26] was 8 mg/L (≈ 20.2 µM) and the MIC [27] was over 512 mg/L. For the same molecule, the MIC [28] was 16 mg/L (≈ 40.4 µM), the MIC [29] was over 512 mg/L and the MIC [30] was 16 mg/L (≈ 40.4 µM). The MIC [31] was over 512 mg/L, the MIC [32] was 16 mg/L (≈ 40.4 µM) and the MIC [33] was over 512 mg/L. The MIC [34] was over 512 mg/L, the MIC [35] was over 512 mg/L and the MIC [36] was 16 mg/L (≈ 40.4 µM). It also gave an MIC [37] of 4 mg/L (≈ 10.1 µM) and an MIC [38] of 4 mg/L (≈ 10.1 µM).
Molecule `CCN1CCN(C(=O)N[C@@H](C(=O)N[C@@H]2C(=O)N3[C@@H]2SC(C)(C)[C@@H]3C(=O)O)c2ccccc2)C(=O)C1=O` [PIPERACILLIN] has an MIC [1] of 96 mg/L (≈ 185 µM), an MIC [2] of over 512 mg/L and an MIC [3] of 8 mg/L (≈ 15.5 µM). It also gave an MIC [4] of over 512 mg/L, an MIC [5] of over 512 mg/L and an MIC [6] of over 512 mg/L. The MIC [7] was 512 mg/L (≈ 989 µM), the MIC [8] was over 512 mg/L and the MIC [9] was over 512 mg/L. For the same molecule, the MIC [10] was over 512 mg/L, the MIC [11] was over 512 mg/L and the MIC [12] was over 512 mg/L. It also gave an MIC [13] of over 512 mg/L, an MIC [14] of over 512 mg/L and an MIC [15] of over 512 mg/L. For the same molecule, the MIC [16] was over 512 mg/L, the MIC [17] was over 512 mg/L and the MIC [18] was 512 mg/L (≈ 989 µM). The MIC [19] was 512 mg/L (≈ 989 µM), the MIC [20] was over 512 mg/L and the MIC [21] was over 512 mg/L. For the same molecule, the MIC [22] was over 512 mg/L, the MIC [23] was 512 mg/L (≈ 989 µM) and the MIC [24] was over 256 mg/L. The MIC [25] was 128 mg/L (≈ 247 µM), the MIC [26] was 64 mg/L (≈ 124 µM) and the MIC [27] was over 256 mg/L. It also gave an MIC [28] of 128 mg/L (≈ 247 µM), an MIC [29] of over 512 mg/L and an MIC [30] of over 512 mg/L. The MIC [31] was over 512 mg/L, the MIC [32] was over 512 mg/L and the MIC [33] was over 512 mg/L. For the same molecule, the MIC [34] was over 512 mg/L, the MIC [35] was over 256 mg/L and the MIC [36] was 128 mg/L (≈ 247 µM). It also gave an MIC [37] of 1 mg/L (≈ 1.93 µM) and an MIC [38] of 2 mg/L (≈ 3.86 µM).
